From the RNAGym collection of RNA variant scans (doi:10.1126/science.aae0568)
This sample holds only a part of the variants without activity.

B1: tRNA (parent)
chain: GUUCCGUUGGCGUAAUGGUAACGCGUCUCCCUCCUAAGGAGAAGACUGCGGGUUCGAGUCCCGUACGGAACG

Variants of: B1
Assay: yeast fitness relative to wild type (ratio to wild type); higher = fitter; tRNA-Arg(CCU), competitive growth, 37 C, YPD
Outline: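 Amplicons of the tRNA-Arg(CCU) gene were sequenced, 100-nucleotide paired-end, from the start population and from each end population of a pooled yeast competition. The competition, in six parallel replicates, lasted 24 hours in YPD at 37°C. Fitness relative to wild type was calculated from changes in genotype frequencies. Genotypes had to have ≥ 100 starting reads, and estimates < 0.5 were set to 0.5.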

Variant | yeast fitness
U35C A45C | 0.862
C34G A43U G48C | ≤ 0.5
C34U G41C A69G | ≤ 0.5
C33U C61G G68C | ≤ 0.5
A36U G48C C66U | ≤ 0.5
A36U G44C | 0.629
U35C A37C G39A | ≤ 0.5
C33G A45C C61G | 0.567
A36U G58A | 0.624
A36G A65U | 0.991
C34G U53C C55G | ≤ 0.5
A36C G52C C66U | 0.54
C33G A57G C61G A65G C66U | ≤ 0.5
C34G C60G C62U | 0.65
A36U A40U A57U G63A | ≤ 0.5
A36G G56A G58C | 0.694
A36U A45U C46A G68A | ≤ 0.5
C33U A36U A43C A69C | 0.674
U35A A36U C61U | ≤ 0.5
C33G A40G G51C C61U | ≤ 0.5
C33U G39C U59C C61A C62U | ≤ 0.5
A36U C55U | 0.658
A36C C49U C55U C60U | ≤ 0.5
C33G A70U | 0.714

Variant | yeast fitness
A36G A45C C61U | 0.76
A36G U54C C61U C66U | ≤ 0.5
C34U C66G | 0.56
C34G A57C | ≤ 0.5
U35A U47C C61G | ≤ 0.5
A36U G48A G50U A57U | ≤ 0.5
C33U C34G A40G | 0.625
A36U G38A A65C | 0.518
C34G A40C C46G | 0.562
U35C A37G C60U | ≤ 0.5
C34G G50A | 0.644
A36U A42C A43G U64C A70C | 0.559
U35A A42G A43C | 0.581
A36C C49U C55U | 0.643
C34G G38C C66A A70U | ≤ 0.5
C34G A40C G44A A69U | ≤ 0.5
A36U U54A U64C A69U | ≤ 0.5
C33G C49G C55U | ≤ 0.5
C33G A40G A42C C66U | ≤ 0.5
C34G G44C | 0.652
C33U C66U | 0.651
C33G U35G A37C A43C G44A U64C | ≤ 0.5
U35C A45C C49G G56A A57U G63A | ≤ 0.5
C34U G58C A69U | ≤ 0.5

Variant | yeast fitness
C34A G50A | 0.742
C34A G50C | 0.667
A36G U53C | 0.724
C34G A37C C62U C66A | ≤ 0.5
A36G A37U A69C | 0.663
C34A G44A G52A C55U | 0.53
A36C G48A A57U | ≤ 0.5
C33U A43G G48C | ≤ 0.5
A36C C55U C60G | 0.781
U35C C49A | 0.735
U35C C49U | 0.755
U35G A45C | 0.617
C33G U47A G67C A69U | ≤ 0.5
C34G G52A C62U | 0.6
C33U | 0.694
U35C U54C | 0.696
C33G G41A A42G C46G | ≤ 0.5
C34G A36U C62A | ≤ 0.5
C34G G51C | 0.609
C34G G51A | 0.94
C33U C62G A69C | 0.595
C33U A36C | 0.517
C33G A45C U54C | ≤ 0.5
C34G A45U G50C A57C | ≤ 0.5

Variant | yeast fitness
U35A G58C | 0.634
A36G G68C A70G | ≤ 0.5
C33U C34G | 0.648
C34A A65G | 0.69
A36G G48A | 0.991
U35C A70C | 0.927
A36G G51A | 0.744
C34G C49A | 0.591
A36C G41A U53C A70C | 0.526
C34U G38C U54C | ≤ 0.5
A36C A43C C61G A70G | ≤ 0.5
C33G G51A C55A C66U | 0.56
C33G C34G C62U | ≤ 0.5
C33G U54C C62A G68C | ≤ 0.5
C33U A43U C49G G50C C61U C66U | ≤ 0.5
C34U G58C | 0.757
C34G U47A G67A | ≤ 0.5
C34U A45U | 0.686
C34G G51A C66U | 0.649
A36G C49U C61A | ≤ 0.5
U35A C62U | 0.732
C33G G63A | 0.6
A36G A37U C55G | 0.69
A36C C66A | ≤ 0.5

Variant | yeast fitness
U35A G51C U54C A57U | ≤ 0.5
U35A A42U A43U | ≤ 0.5
A36C C61G | 0.609
U35C C55A C60U A69U | ≤ 0.5
C33U G39A A70U | ≤ 0.5
A37C A45C | 0.758
A36C A45C | 0.763
A36U A45G G67A | ≤ 0.5
C34A C62U | 0.785
C34U C55U | 0.569
C34U C55A | 0.623
A36G C66G | 0.689
C34G A40G G48C G63A C66U | 0.605
A37C A42C C66U | 0.712
C34U C46G C62U | 0.549
A36U A65C | 0.596
A36U A65U | 0.597
C34G G41C C49U C62A A69C | ≤ 0.5
C33G A65U | 0.728
C34U A42G A65C | 0.57
C33G C34U U53C | 0.577
U35C G51A | 0.731
A36G G50A | 0.898
C33U C49G | 0.817

Variant | yeast fitness
C34G C61U A70U | 0.639
A36U C46G C62A | ≤ 0.5
A36C A40U | 0.604
C33U U54C C61G | ≤ 0.5
C33G C66G A70G | 0.54
A36C G48C U54G | ≤ 0.5
C34A A42G | 0.676
C34A C55G U64C A65C | ≤ 0.5
C34A A40C U54C | ≤ 0.5
U35G G38A G52C | 0.678
C33U G48A C60U U64G A65U | 0.606
U35A C49G C66G | ≤ 0.5
C34U A57C A69C | 0.738
U35C A45C C49G | 0.562
A37C A40G U47C | ≤ 0.5
C33U A36C U64C | 0.648
A36C G48C | ≤ 0.5
C33U C34U G39C | 0.605
A36C C62G | 0.575
A36G C49G A70G | 0.53
C33G C55G G67A | ≤ 0.5
A37C A42U C49A | ≤ 0.5
A36C C55U | 0.675
U35A A42C C46U | 0.521

Variant | yeast fitness
A36U A45U U53A | 0.554
A36C C49A U64C | 0.767
C34U G38C | 0.605
C34A A45C | 0.675
C34G G67A | 0.596
C34U A45U C62A | ≤ 0.5
U35A G52C | ≤ 0.5
U35A A37G A43C U54C | ≤ 0.5
C34G G41C C49U | 0.684
A36C A65G | 0.598
A36C A65U | 0.667
C34A U47C G51A | 0.53
U35G C66U | 0.681
C34G U54A | 0.563
C34G G41A A45G A57G C60G C62U | ≤ 0.5
C33U C55A C66U | 0.562
C34U G38C C55A | ≤ 0.5
U35G | 0.676
U35C | 0.817
U35A | 0.715
A36C G63A | 0.704
A36G A42G | 0.797
C34G A43U A70C | ≤ 0.5
